Blank lines part the entries; values can stand above or below the molecule they belong to. Ends that are not written are not given here.
Assays:
I-A^u [1] = target: T1, I-A^u (Mus musculus, UniProt P06344+P14438); details: for Copy/cell: peptides eluted from I-A^u, T cell–depleted B10.PL splenocytes, MBP 95 μg/ml, 16 h, 37°C, based on copy number/cell of MBPAc1-18, determined by comparison to angiotensin control; for times more detected than MBP125–135 peptides: eluted from I-A^u, MBP-pulsed splenocytes
T1 sequence (P14438 1-227): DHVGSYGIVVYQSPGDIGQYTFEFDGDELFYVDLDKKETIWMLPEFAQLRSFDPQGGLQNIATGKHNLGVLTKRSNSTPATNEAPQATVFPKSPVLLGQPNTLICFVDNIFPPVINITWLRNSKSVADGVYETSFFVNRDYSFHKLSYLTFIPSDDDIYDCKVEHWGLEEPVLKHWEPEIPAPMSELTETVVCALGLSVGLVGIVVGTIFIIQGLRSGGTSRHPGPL
T1 sequence (P06344 28-263): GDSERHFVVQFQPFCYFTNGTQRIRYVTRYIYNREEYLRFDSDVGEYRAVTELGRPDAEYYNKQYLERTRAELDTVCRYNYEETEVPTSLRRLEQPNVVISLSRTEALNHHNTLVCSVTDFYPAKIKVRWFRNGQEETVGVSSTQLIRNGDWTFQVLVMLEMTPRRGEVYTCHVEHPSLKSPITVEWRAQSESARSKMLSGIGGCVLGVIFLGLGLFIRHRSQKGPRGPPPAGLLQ
Outline: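 Spleen cells depleted of T cells (2 × 10^6 cells/ml in RPMI) were incubated 16 h at 37°C with MBP (95 μg/ml). I-Au was captured with anti-I-Au antibody on Protein A beads. Peptides were eluted in 10% acetic acid through a 10 kD filter. About 6 × 10^6 cell equivalents were spiked with 2 fmol angiotensin I and run on C18 gradient LC into FT-ICR MS. Amounts were normalized to the angiotensin standard, and identity was confirmed by CAD MS/MS and coelution with synthetic peptide.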

[2] = target: Detergent soluble I-A^u (mouse); test: dissociation kinetics of fluorescein-labelled peptide
I-A^u [3] = target: T1, I-A^u; test: Dissociation of fluorescein-labeled MBP peptides from soluble I-A^u; assay type: binding; details: for dissociation kinetics (in words): fluorescein-labeled peptide, soluble I-A^u, 1 h at 37°C, Fig. 2
[4] = tested on: MBPAc1–11-specific TCR Tg T cells; assay type: cell-based, mouse; details: 50 uM peptide; fixed splenocytes; two TCR Tg lines
Outline: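 T cells from MBPAc1–11 TCR transgenic mice were purified with anti-Vα2.3 or anti-Vβ8.1/8.2 and sorted free of I-Au+ cells. They were plated at 2 × 10^5/well in complete RPMI with 50 uM peptide or 95 μg/ml MBP. APCs were 10^6 splenocytes per well, either irradiated live or fixed in 0.1% paraformaldehyde for 5 min at room temperature. Cultures ran 48 h, were pulsed with [3H]-thymidine and harvested 18 h later.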

I-A^u [5] = target: T1, I-A^u; details: cited from earlier work
[6] = tested on: T cells from MBP-primed mice; details: synthetic peptides; cited from earlier work
[7] = by competition for I-A^u binding; cited from earlier work
MBP-specific T cells = details: B10.PL MBP-deficient shiverer (MBP^−/−) mice; cited from earlier work
[8] = biphasic dissociation, 1 h incubation at 37°C, pH 5.3, HPSEC fluorescence
[9] = incubation with I-A^u for 1 h at 37°C

- Copy/cell (I-A^u [1]): 24.4 copy/cell
Molecule: Ac1-20: N-acetylated NH2-terminal MBP peptide eluted from I-A^u (Ac-MGNHSGKRELSAEKASKDGE; UniProt P04370 1-20, looked up, fragment)

- dissociation half-life (t1/2) [2]: 0.5 h
Molecule: MBPAc1–11 (synthetic, fluorescein-labelled) (peptide)

- Copy/cell (I-A^u [1]): 18.1 copy/cell
Molecule: Ac1-16: N-acetylated NH2-terminal MBP peptide eluted from I-A^u (Ac-MGNHSGKRELSAEKAS; UniProt P04370 1-16, looked up, fragment)

- dissociation kinetics (in words) (I-A^u [3]): monophasic fast dissociation
Molecule: MBPAc1–11: N-acetylated NH2-terminal MBP epitope, low affinity I-A^u register (Ac-MGNHSGKRELS; UniProt P04370 1-11, looked up, fragment)
- T cell response on fixed APCs (in words) [4]: responded well
- binding to I-A^u (in words) (I-A^u [5]): binds I-A^u poorly

- Copy/cell (I-A^u [1]): 6.7 copy/cell
Molecule: Ac1-19: N-acetylated NH2-terminal MBP peptide eluted from I-A^u

Molecule: MBP136–146: synthetic peptide; epitope within MBP121–150 (SQKRPSQRSKY; UniProt P04370 136-146, looked up, fragment)
- affinity for I-A^u (in words) (I-A^u [5]): high affinity for I-A^u
- stimulation of T cells from MBP-primed mice [6]: stimulated T cells from MBP-primed mice

- Copy/cell (I-A^u [1]): 9.2 copy/cell
Molecule: 124-137: MBP peptide from the MBP121–150 region eluted from I-A^u (PTAASGGLDVMASQ; UniProt P04370 124-137, looked up, fragment)

- times more detected than MBP125–135 peptides (I-A^u [1]): ~20 times
- Copy/cell (I-A^u [1]): 622.0 copy/cell
- t1/2fast (rapid-dissociation phase) (I-A^u [3]; [8]): 3.7 h
- t1/2slow (slow phase) (I-A^u [3]; [8]): 117 h
- dissociation kinetics (in words) (I-A^u [3]): biphasic kinetics
- peptide bound in long-lived complexes (slow phase) (I-A^u [3]; [9]): ~62%
- peptide bound in short-lived complexes (faster phase) (I-A^u [3]; [9]): ~38%
- peptide bound in the long phase (I-A^u [3]; incubation with I-A^u for 16 h, unpublished data): 77%
Molecule: MBPAc1–18: N-acetylated NH2-terminal MBP peptide containing both the MBPAc1–11 and MBP5–16 registers
- T cell response on fixed APCs (in words) [4]: respond well

Molecule: MBPAc9–20: MBP peptide (rat) of earlier work (ref 17) (Ac-RHGSKYLATAST; UniProt P02688 10-21, looked up, fragment)
- inhibition of EAE [7]: inhibited EAE induced by immunization with rat MBPAc1–11

Molecule: rat MBPAc5–20: rat MBP peptide of earlier work (ref 17)
- inhibition of EAE [7]: inhibited EAE induced by immunization with rat MBPAc1–11

- Copy/cell (I-A^u [1]): 3.4 copy/cell
Molecule: 120-137: MBP peptide from the MBP121–150 region eluted from I-A^u (IQEDPTAASGGLDVMASQ; UniProt P04370 120-137, looked up, fragment)

- times more detected than MBP125–135 peptides (I-A^u [1]): ~20 times
Molecule: MBPAc1–17: N-acetylated NH2-terminal MBP peptide eluted from I-A^u

- Copy/cell (I-A^u [1]): 9.2 copy/cell
Molecule: 123-136: MBP peptide from the MBP121–150 region eluted from I-A^u (DPTAASGGLDVMAS; UniProt P04370 123-136, looked up, fragment)

Molecule: MBP125–135: synthetic peptide; core epitope within MBP121–150 (TAASGGLDVMA; UniProt P04370 125-135, looked up, fragment)
- affinity for I-A^u (in words) (I-A^u [5]): high affinity for I-A^u
- stimulation of T cells from MBP-primed mice [6]: stimulated T cells from MBP-primed mice

- Copy/cell (I-A^u [1]): 5.7 copy/cell
Molecule: Ac1-22: N-acetylated NH2-terminal MBP peptide eluted from I-A^u (Ac-MGNHSGKRELSAEKASKDGEIH; UniProt P04370 1-22, looked up, fragment)

- dissociation half-life, fast phase (t1/2fast) [2]: 3.7 h
- dissociation half-life, slow phase (t1/2slow) [2]: 117 h
- percent of bound peptide in long-lived complexes [2]: 62%
- percent of bound peptide in short-lived complexes [2]: 38%
- percent of bound peptide in the long phase [2]: 77%
Molecule: MBPAc1–18 (synthetic, fluorescein-labelled) (peptide)

B1: myelin basic protein (protein, UniProt P04370 1-250, looked up)
Myelin basic protein: MGNHSGKRELSAEKASKDGEIHRGEAGKKRSVGKLSQTASEDSDVFGEADAIQNNGTSAEDTAVTDSKHTADPKNNWQGAHPADPGNRPHLIRLFSRDAPGREDNTFKDRPSESDELQTIQEDPTAASGGLDVMASQKRPSQRSKYLATASTMDHARHGFLPRHRDTGILDSIGRFFSGDRGAPKRGSGKDSHTRTTHYGSLPQKSQHGRTQDENPVVHFFKNIVTPRTPPPSQGKGGRDSRSGSPMARR
- T cell response after immunization (MBP-specific T cells): strong T cell responses directed toward MBP121–150

Reference: publication PMC2193784 (The Journal of Experimental Medicine, 2003)
